Source: PubChem BioAssay
Hits are enriched below; roughly 2.9% of the tested compounds scored in any of these assays.
SENP7 block – SENP7 protease inhibitors, primary screen, biochemical, luminescence, uHTS | Sentrin-specific protease 7 (Homo sapiens), Q9BQF6 | recombinant SENP7, Z-RLRGG-aminoluciferin luminescence, 40 min | inhibition, % at 5 µM | 330,000 tested, 1.5% active;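 active = inhibition above about 50% at the single test dose, limit read from the data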;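 note: plate controls were DMSO with enzyme for no effect and no enzyme buffer wells for full effect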
Target sequence (Q9BQF6 706-1050 limits assumed): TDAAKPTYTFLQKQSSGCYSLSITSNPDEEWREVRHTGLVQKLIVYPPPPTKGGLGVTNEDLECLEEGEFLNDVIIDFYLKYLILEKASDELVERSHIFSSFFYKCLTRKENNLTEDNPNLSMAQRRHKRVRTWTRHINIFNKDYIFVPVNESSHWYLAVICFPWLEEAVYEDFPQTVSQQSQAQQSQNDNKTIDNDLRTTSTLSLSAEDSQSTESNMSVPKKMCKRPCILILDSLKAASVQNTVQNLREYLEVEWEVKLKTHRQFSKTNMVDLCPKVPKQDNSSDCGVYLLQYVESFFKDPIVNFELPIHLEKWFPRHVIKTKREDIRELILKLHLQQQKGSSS
SENP8 block-1 – SENP8 protease inhibitors, primary screen, biochemical, luminescence | inhibition, % at 10 µM | purified SENP8, Z-RLRGG-aminoluciferin cleavage | 330,000 tested, 1.2% active | Sentrin-specific protease 8 (Homo sapiens), Q96LD8; in the data active = inhibition above about 50%
Target sequence (Q96LD8 whole entry, looked up): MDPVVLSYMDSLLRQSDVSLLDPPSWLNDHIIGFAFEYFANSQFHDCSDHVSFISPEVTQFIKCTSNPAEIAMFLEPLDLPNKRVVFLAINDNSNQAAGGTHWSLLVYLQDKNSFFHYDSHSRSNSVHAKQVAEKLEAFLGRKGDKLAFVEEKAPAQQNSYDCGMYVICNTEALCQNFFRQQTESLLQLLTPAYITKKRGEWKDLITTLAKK
Apaf1 inhib – inhibitors of human Apaf-1 apoptosome, primary screen, biochemical, DEVD-Rh110 fluorescence, uHTS; reconstituted apoptosome caspase-3 activity; 330,000 tested, 0.71% active; inhibition, % at 20 µM; active = inhibition of at least 40% at 20 µM;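 note: plate controls were DMSO wells for no effect and DEVD-CHO caspase inhibitor wells for full effect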
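Material: reconstituted apoptosome with Apaf-1, cytochrome c, caspase-9, procaspase-3, dATP. Technique: Rh110 fluorescence intensity. Buffer or medium: pH 7.5 Hepes buffer with CHAPS, BSA, DTT. Times: 30 min plus 50 min, RT.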
SENP8 block-2 – human SENP8 protease inhibitors, primary screen, biochemical, fluorescence, Nedd8 protein substrate, uHTS; Sentrin-specific protease 8 (Homo sapiens), Q96LD8; recombinant SENP8; inhibition, % at 20 µM; 360,000 tested, 0.64% active; AID 602440, 2012; in the data active = inhibition mostly above about 40%, no sharp cut-off; inactive = mostly below about 27%
SENP1 FRET inh – human SENP1 catalytic domain inhibitors, primary screen, biochemical, FRET, uHTS | recombinant SENP1 catalytic domain, CyPet-SUMO1-YPet FRET cleavage | 360,000 tested, 0.21% active | inhibition, % at 10 µM | AID 624204, 2012 | Sentrin-specific protease 1 (Homo sapiens), Q9P0U3;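 active = inhibition at least 30% at 10 µM, raw YFP signal under a set limit, fluorescence ratio 0.5 to 1.5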;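 note: 0% = enzyme with DMSO and 100% = no enzyme wells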
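Test system: hSENP1 catalytic domain, recombinant; Amount: 20 pM final SENP1 enzyme; Medium: Tris pH 8 buffer plus EDTA, NaCl, BME, BSA, NP40, catalase; Schedule: 50 min enzyme reaction, room temperature, light-protected; Technique: FRET fluorescence in CFP and YFP emission channels; Controls: no-enzyme wells low, DMSO-plus-enzyme wells high control.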
SENP6 block – SENP6 protease inhibitors, primary screen, biochemical, luminescence, uHTS. inhibition, % at 10 µM. 330,000 tested, 1.8% active. AID 2599, 2010. Recombinant SENP6 catalytic domain, aminoluciferin luminescence. Sentrin-specific protease 6 (Homo sapiens), Q9GZR1;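 active = inhibition above about 50% at the single tested dose, limit read from the data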;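 note: plate controls were DMSO wells with enzyme for no effect and DMSO wells lacking enzyme for full effect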
SENP8 confirm – SENP8 protease inhibitors, retest, confirmation, biochemical, luminescence, single concentration; Recombinant SENP8, Z-RLRGG-aminoluciferin luminescence, 60 min; inhibition, % at 12.5 µM; 6,200 tested, 40% active; shares compounds with SENP7 block;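 active = mean inhibition across replicates above about 50%, limit read from the data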
SENP6 confirm – SENP6 protease inhibitors, confirmation, biochemical, luminescence, single concentration. shares compounds with SENP7 block. recombinant SENP6, Z-RLRGG-aminoluciferin luminescence. inhibition, % at 12.5 µM. 6,200 tested, 58% active. AID 488915, 2010
SENP7 conf – SENP7 protease inhibitors, retest, confirmation, biochemical, luminescence, single concentration; shares compounds with SENP7 block; recombinant SENP7, Z-RLRGG-aminoluciferin luminescence, 40 min; AID 488917, 2010; inhibition, % at 12.5 µM; 6,200 tested, 69% active
Casp3 SENP sel – caspase-3 protease inhibitors, confirmation, selectivity assay for SENP inhibitor project, biochemical, single concentration; shares compounds with SENP7 block; purified caspase-3, Z-DEVD-aminoluciferin luminescence, 60 min; inhibition, % at 12.5 µM; 6,200 tested, 60% active; AID 488918, 2010;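 active = mean inhibition above about 50%, limit read from the data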;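 note: plate controls were enzyme with DMSO for no effect and wells without caspase-3 for full effect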
SENP luc ctr – luminescence interference (SENP counter-screen); shares compounds with SENP7 block; Pre-incubated SENP8/Z-RLRGG-aminoluciferin, luciferase luminescence interference; inhibition, % at 12.5 µM; 6,200 tested, 39% active; AID 488919;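 active = mean inhibition above about 50% when retested at one dose, limit read from the data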;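 note: plate controls were DMSO wells with completed reaction for no effect and substrate without enzyme for full effect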
Numbers without * were called inactive.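 Rule for the calls, unless noted: active = mean inhibition above about 50% in the one-dose retest (limit read from the data); inactive = the rest.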

What do the screens show for `OC1(c2ccc(Cl)cc2)CCN(Cc2nc(-c3cnccn3)no2)CC1`?
SENP7 block: -1; SENP8 block-1: 5; Apaf1 inhib: -23; SENP8 block-2: -1; SENP1 FRET inh: -1; SENP6 block: -5

Results for COc1ccc(OC)c(S(=O)(=O)N2CCCC(C(=O)NC3CC3)C2)c1 (stereo unspecified) ?
SENP8 block-2: 8; SENP1 FRET inh: -1

What do the screens show for `CCN(CC)C(=O)Cn1cc(C(=O)C(=O)N2CCN(C)CC2)c2ccccc21`?
SENP7 block: 9; SENP8 block-1: -9; Apaf1 inhib: -9; SENP8 block-2: -3; SENP1 FRET inh: -5; SENP6 block: -3

How did Cc1noc(C)c1C(=O)Nc1sc(C)c(-c2ccccc2)c1C#N do in these assays?
SENP7 block: 0; SENP8 block-1: -1; Apaf1 inhib: -3; SENP8 block-2: -2; SENP1 FRET inh: -52; SENP6 block: -2

Results for Fc1ccc(C2=Nc3cccc4cccc(c34)N2)cc1 ?
SENP7 block: -8; SENP8 block-1: -10; Apaf1 inhib: 9; SENP8 block-2: 11; SENP1 FRET inh: -8; SENP6 block: -4

Results for Cc1ccc(-c2csc(NC(=O)c3cccc(C)c3)c2C(=O)O)cc1 ?
SENP7 block: 69*; SENP8 block-1: 92*; Apaf1 inhib: -9; SENP8 block-2: -98; SENP1 FRET inh: -2; SENP6 block: 97*; SENP8 confirm: -7; SENP6 confirm: 96*; SENP7 conf: 100*; Casp3 SENP sel: 91*; SENP luc ctr: 84*

How did COc1ccc(-c2cc3ccc(O)cc3oc2=O)cc1OC do in these assays?
SENP7 block: 100*; SENP8 block-1: 95*; Apaf1 inhib: 4; SENP8 block-2: -382; SENP1 FRET inh: -22; SENP6 block: 99*; SENP8 confirm: 99*; SENP6 confirm: 100*; SENP7 conf: 103*; Casp3 SENP sel: 99*; SENP luc ctr: 96*

Results for C[C@H]1CN([C@@H](C)CO)C(=O)CCCn2nncc2CO[C@H]1CN(C)S(=O)(=O)c1ccc2c(c1)OCCCO2 ?
SENP8 block-2: 8; SENP1 FRET inh: 0

What do the screens show for `Cc1ccc(NC(=O)c2cc3ccccc3o2)nc1`?
SENP7 block: 65*; SENP8 block-1: 40; Apaf1 inhib: 8; SENP8 block-2: -67; SENP1 FRET inh: -8; SENP6 block: 63*; SENP8 confirm: 58*; SENP6 confirm: 58*; SENP7 conf: 87*; Casp3 SENP sel: 74*; SENP luc ctr: 67*

How did Fc1cccc(/C=N/Nc2ccc3ccccc3n2)c1 do in these assays?
SENP7 block: 95*; SENP8 block-1: 91*; Apaf1 inhib: 18; SENP8 block-2: -107; SENP1 FRET inh: 0; SENP6 block: 95*; SENP8 confirm: 94*; SENP6 confirm: 94*; SENP7 conf: 100*; Casp3 SENP sel: 82*; SENP luc ctr: 40

What do the screens show for `O=C(/C=C/c1ccccc1[N+](=O)[O-])Nc1ccccc1`?
SENP7 block: 87*; SENP8 block-1: 81*; Apaf1 inhib: -4; SENP8 block-2: 3; SENP1 FRET inh: 0; SENP6 block: 90*; SENP8 confirm: 83*; SENP6 confirm: 82*; SENP7 conf: 94*; Casp3 SENP sel: 81*; SENP luc ctr: 81*

How did O=C(Nc1ccc(F)c(Cl)c1)C1Cc2c(-c3ccco3)ccnc2O1 (stereo unspecified) do in these assays?
SENP8 block-2: 6; SENP1 FRET inh: 2

Results for CCCc1cc(=O)n2[nH]c(C)c(-c3ccccc3)c2n1 ?
SENP7 block: 2; SENP8 block-1: -2; Apaf1 inhib: 8; SENP8 block-2: inactive; SENP1 FRET inh: -1; SENP6 block: -8

How did CCOc1ccc(NC(=O)c2ccc3c(c2)CCN3S(C)(=O)=O)cc1 do in these assays?
SENP7 block: -1; SENP8 block-1: 3; Apaf1 inhib: -1; SENP8 block-2: 21; SENP1 FRET inh: 2; SENP6 block: 13

How did COCCn1c(C)cc(C(=O)COC(=O)c2cccnc2SC)c1C do in these assays?
SENP7 block: 85*; SENP8 block-1: 78*; Apaf1 inhib: 2; SENP8 block-2: 7; SENP1 FRET inh: 0; SENP6 block: 87*; SENP8 confirm: 86*; SENP6 confirm: 86*; SENP7 conf: 98*; Casp3 SENP sel: 91*; SENP luc ctr: 69*

How did O=C1COc2ccc(OCc3ccc(F)cc3)cc21 do in these assays?
SENP7 block: 64*; SENP8 block-1: 48; Apaf1 inhib: 2; SENP8 block-2: 12; SENP1 FRET inh: -4; SENP6 block: 71*; SENP8 confirm: 68*; SENP6 confirm: 67*; SENP7 conf: 89*; Casp3 SENP sel: 76*; SENP luc ctr: 50*

How did CCOC1=C2[C@@H](CN(S(=O)(=O)c3ccccc3C)[C@H]2c2ccc(Cl)cc2)[C@H]2C(=O)NC(=O)[C@H]2C1 do in these assays?
SENP8 block-2: 14; SENP1 FRET inh: 2

How did Nc1nc(N)c(N=Nc2ccc(C(=O)O)cc2)c(N)n1 do in these assays?
SENP7 block: -17; SENP8 block-1: -19; Apaf1 inhib: 7; SENP8 block-2: 30; SENP1 FRET inh: 0; SENP6 block: -50

How did OC[C@@H]1CN(CCNc2ccccc2)C[C@H](n2cnc3c(NCc4ccncc4)ncnc32)O1 do in these assays?
SENP8 block-2: -9; SENP1 FRET inh: -5

Results for COc1ccc(/C(C)=N/OCC(=O)Nc2nc3ccccc3s2)cc1OC ?
SENP7 block: 30; SENP8 block-1: 36; Apaf1 inhib: 8; SENP8 block-2: 0; SENP1 FRET inh: -21; SENP6 block: 53*; SENP8 confirm: 40; SENP6 confirm: 34; SENP7 conf: 64*; Casp3 SENP sel: 21; SENP luc ctr: 34
